Experimental data as given in ChEMBL document CHEMBL1133108, “Neurosteroid analogues. 8. Structure-activity studies of N-acylated 17a-aza-D-homosteroid analogues of the anesthetic steroids (3alpha, 5alpha)- and (3alpha,5beta)-3-hydroxypregnan-20-one” (J Med Chem, 2000).

Assays:
[1] = target: T1, GABA-A receptor; alpha-1/beta-2/gamma-2 (Rattus norvegicus) (UniProt P18508+P62813+P63138); assay: Electrophysiological effect on rat alpha-1-beta-2-gamma-2 GABA-A receptor subunits expressed in xenopus laevis oocytes at 10 uM; format: functional, cell-based; details: Oocyte
Procedure, shortened: (§1)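 Oocytes express rat α1β2γ2 GABAA receptors. The control response uses 2 μM GABA. Steroid is co-applied at 0.1, 1 or 10 μM. The value is the ratio of current with steroid to current without it. N = 3–6 (12 for one reference steroid), mean ± SEM. These are not full concentration-response curves.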

[2] = target: GABA-A receptor; anion channel; assay: Displacement of […]-tert-butylbicyclophosphorothionate (TBPS) from Gamma-aminobutyric acid A (GABA-A) receptor of rat brain membranes; format: cell membranes, Membrane
Procedure, shortened: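 Noncompetitive displacement of [35S]TBPS from the picrotoxin site in rat brain membranes. Full concentration-response curves were fitted for IC50. Data come from duplicate experiments, each run in triplicate, with mean ± SEM reported. Hill coefficients are given.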

[3] = target: T1, GABA-A receptor; alpha-1/beta-2/gamma-2 (Rattus norvegicus); assay: Electrophysiological effect on rat alpha-1-beta-2-gamma-2 GABA-A receptor subunits expressed in xenopus laevis oocytes at 1 uM; format: functional, cell-based; details: Oocyte; procedure, shortened: as §1
[4] = target: T1, GABA-A receptor; alpha-1/beta-2/gamma-2 (Rattus norvegicus); assay: Electrophysiological effect on rat alpha-1-beta-2-gamma-2 GABA-A receptor subunits expressed in xenopus laevis oocytes at 0.1 uM; format: functional, cell-based; details: Oocyte; procedure, shortened: as §1
[5] = target: T1, GABA-A receptor; alpha-1/beta-2/gamma-2 (Rattus norvegicus); assay: Electrophysiological effect on rat alpha-1-beta-2-gamma-2 GABA-A receptor subunits expressed in xenopus laevis oocytes at 10 uM in the absence of GABA; format: functional, cell-based; details: Oocyte
Procedure, shortened: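 Rat α1β2γ2 GABAA receptors are expressed in Xenopus oocytes. Steroid at 10 μM is applied alone, without GABA, and the directly gated current is measured. The value is the ratio of steroid-only current to the 2 μM GABA control current. N = 3–6 (12 for one reference steroid), mean ± SEM.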

Compound	Activity [1]	IC50 [2] [nM]	Activity [3]	Activity [4]	Activity [5]
C[C@]12CCC3C(CC[C@H]4C[C@H](O)CC[C@]34C)C1CCCN2C(=O)C(F)(F)F (some centres undefined)	10.1	430	1.91	1.11	0.5
C[C@]12CCC3C(CC[C@@H]4C[C@H](O)CC[C@]34C)C1CCCN2C(=O)C(F)(F)F (some centres undefined)	1.12	6220	0.96	0.98	0.02
CC(=O)N1CCCC2C3CC[C@@H]4C[C@H](O)CC[C@]4(C)C3CC[C@@]21C (some centres undefined)	1.18		1.04	1.37	0.01
CC(=O)[C@H]1CC[C@H]2[C@@H]3CC[C@H]4C[C@H](O)CC[C@]4(C)[C@H]3CC[C@]12C [BREXANOLONE]	9.65	74	3.89	1.26	0.37
CC(=O)[C@H]1CC[C@H]2[C@@H]3CC[C@@H]4C[C@H](O)CC[C@]4(C)[C@H]3CC[C@]12C [ELTANOLONE]	4.3	71	1.92	0.97	0.01
C[C@]12CCC3C(CC[C@@H]4C[C@H](O)CC[C@]34C)C1CCCN2C(=O)CO (some centres undefined)	3.87	930	1.57	1.36	0.1
C[C@@]1(O)CC[C@]2(C)C3CC[C@@]4(C)C(CCCN4C(=O)CO)C3CC[C@H]2C1 (some centres undefined)	6.5	550	1.22	1	0.2
CC(=O)N1CCCC2C3CC[C@H]4C[C@](C)(O)CC[C@]4(C)C3CC[C@@]21C (some centres undefined)	1.99	2610	1.04	0.96	0.05
C[C@]12CCC3C(CC[C@H]4C[C@H](O)CC[C@]34C)C1CCCN2C(=O)CO (some centres undefined)	8.09	45	1.73	1.17	0.49
C[C@]12CC[C@@H](O)C[C@@H]1CC[C@@H]1[C@@H]2CC[C@]2(C)[C@@H](C(=O)CO)CC[C@@H]12	11.8	39	4.55	1.3	1.67
C[C@]12CC[C@@H](O)C[C@H]1CC[C@@H]1[C@@H]2CC[C@]2(C)[C@@H](C(=O)CO)CC[C@@H]12	5.43	120	2.37	1.21	0.19
CC(=O)N1CCCC2C3CC[C@H]4C[C@H](O)CC[C@]4(C)C3CC[C@@]21C (some centres undefined)	3.74	200	1.66	1.21	0.05
